Test system: MS2 coat protein
Assay: apparent Kd, MS2 coat protein; higher = weaker binding; RNA-MaP array; FMN 200 µM where present
Method in brief: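 Green signal from SNAP-549-labelled MS2 coat protein was normalised to red-channel RNA signal and to the median Fmax of control clusters. The protein was titrated from 0.7 or 1.5 nM, doubling to 3 µM, without and then with constant ligand, over designs transcribed by stalled E. coli RNA polymerase on Illumina sequencing-chip clusters, in 100 mM Tris-HCl pH 7.5, 80 mM KCl, 4 mM MgCl2, BSA, DTT, yeast tRNA and Tween-20. The apparent Kd is the median of filtered per-cluster binding-curve fits.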

[1] = designed as: OFF switch for flavin mononucleotide, no ligand
[2] = ligand present: flavin mononucleotide, designed as: OFF switch for flavin mononucleotide
[3] = designed as: ON switch for flavin mononucleotide, no ligand
[4] = ligand present: flavin mononucleotide, designed as: ON switch for flavin mononucleotide

Row | Sequence | apparent Kd [1] | apparent Kd [2] | apparent Kd [3] | apparent Kd [4]
1 | CCCGGGUUUGUGAGGAUAUGCCCGGGUAAACCCGGGUAGAAGGCACAUGAGGAUCACCCAUGUAAGGGCCCGGG | 16.7 nM | 17 nM |  | 
2 | UAAAUACAUGAGGAUCACCCAUGUGAGGAUAUCCGAUGAUUCGGAGAAAGGACCCGUUGGAGAAGGCAUAGGGC | 27.1 nM | 21 nM |  | 
3 | UAAUUUAACAAGAAGGCUAACAUGAGGAUCACCCAUGUUGUACAUGGAUAUAGAGGAUAUUGCUAAUAAUUAUUUAUCAUAAUU | 24.2 nM | 19.2 nM |  | 
4 | GGAGCUCCCAUUAACAUGAGGAUCACCCAUGUCAAAAGACAUGAGGAUAUGGUACCUAAUUGGUACCAGAAGGCAUGGAGCUCC |  |  | 1180 nM | 107 nM
5 | GUAACAUGAGGAUCACCCAUGUCGUGCUAGAUGAGUUCUAGUGAGGAUAUACAUGGUAAAUAACUGUAGAAGGUGCUGGGUACA |  |  | 192 nM | 229 nM
6 | CUCAGACAUGAGGAUCACCCAUGUGAGGAUAUGAUGCGAUCGUCGAAAGACGAUAGCAUCAGAAGGCACAAAUG | 78.4 nM | 305 nM |  | 
7 | AAAAAGUCAGGAUAUAUCAAAGCCUAUGAAAGUGGGAAAGGGUAGAAGGGACAUGAGGAUCACCCAUGUAAAAA | 52 nM | 50.3 nM |  | 
8 | GGUCGUCCCAUUAACAUGAGGAUCACCCAUGUCAAAAGACAUGAGGAUAUGCAUCCUAAUUGGAUGCAGAAGGCAUGGACGACC |  |  | 1060 nM | 87.7 nM
9 | UUAUUUUUAUGAUUGAGGAUAGGGCAGGAUAUACAUGAGGAUCACCCAUGUAAAGCAAUAAGGAGGUAGAAGGGCCAACCUCAU | 24.3 nM | 20.1 nM |  | 
10 | GGUGCGUUUGUGAGGAUAUGCUGGUCCUUGGUUCGGCAGAAGGCACAUGAGGAUCACCCAUGUGGUGUCGUUCC | 15 nM | 23.3 nM |  | 
11 | GGAAACUACGAGAAGGACAUGUGGUCCUUCAGUUACAUGAGGAUCACCCAUGUAGGAUAUCGUAGUUUCAGGAUCGUGAGAUCC | 33 nM | 12.8 nM |  | 
12 | AAGUAGAUCCGAGGAUAUACAUUGCGGAAACGCAACAUGAGGAUCACCCAUGUAGAAGGCGGAUCUACAGGUACUAAAGUACCA | 10 nM | 17 nM |  | 
13 | CCGCAGUGUCUUCAGAAGACAUGAGGAUCACCCAUGUACCAGGAGGAUAUAGUGCGCUUUCCGCGCUAGAAGGCUUGGAUAUAG | 115 nM | 70.8 nM |  | 
14 | AAGGCACCUGAGAAGGGUACAUGAGGAUCACCCAUGUGGCUAUUUGUGCGUCGUUGACCAAGUGUACAGGAUAUUAGGGAACGU | 98 nM | 32.4 nM |  | 
15 | ACUGCAUAGUCAGGAUAUGCAAAAGCAGACUCAAAGAGUCUGAACAACACAUGAGGAUCACCCAUGUAGAAGGGACUGUGCAGU | 18.3 nM | 18 nM |  | 
16 | UUAAUUUUACAAGGAUAUCUAUUGUUAUUUCGACUUACAUGAGGAUCACCCAUGUUAAUAUAUUUAGAGAAGGUGUAUUUUCAG |  |  | 99.4 nM | 52.4 nM
17 | AAGUUUGUACGAGGAUAUCAGUUGUUUCUAAAUUCAACAUGAGGAUCACCCAUGUAACAAUGGAGUGAGAAGGCGUGUGGGCAA |  |  | 740 nM | 554 nM
18 | GAAGUUAGAGGAUAUACAUGAGGAUCACCCAUGUGUGUUGUGAACGAUGUACGUUUAUGUAGAAGGCUAACUUC | 23.6 nM | 106 nM |  | 
19 | UGCGUACAAGCGGACAUGAGGAUCACCCAUGUAGUCUUAUGCGAGGAUAUCGGGAAGGAGGAUUCCGAGAAGGUGCGGUGAGCC |  |  | 17.5 nM | 15.2 nM
20 | CUAUUUAGUGCCUCAUUUACAUGAGGAUCACCCAUGUUAACUUAGGAUAUAUUUAUAUUGUUAGAGUAGAAGGAAGUACAUUUU | 237 nM | 208 nM |  | 
21 | GAUCAAAACACUCCUUACACUACAUGAGGAUCACCCAUGUAGCAGGAUAUCGUUGCUCCUCGCUGCGAGAAGGGCUACGGGCGG | 8.02 nM | 13.8 nM |  | 

Row | Sequence | apparent Kd [1] | apparent Kd [2] | apparent Kd [3] | apparent Kd [4]
22 | GUCAGCUCGUGAGGAUAUACAUCACUGCUUCGGCAGUGUAUUAAGAGCACAUGAGGAUCACCCAUGUAGAAGGCACGAGCUGAU | 16.3 nM | 24.1 nM |  | 
23 | AAUUAUUGAUGAGGAUAUUGUGGUGAAACACGACGAGAAGGCAUAUGUCACAUGAGGAUCACCCAUGUGAGCCUUGUGGAUAUA | 52 nM | 112 nM |  | 
24 | CGUAUGUCAGGAUAUGUGUAUGCCGCUCAGGGCGAGCGGCAGCAGAAGGGACAUGAGGAUCACCCAUGUUCGGG | 62.5 nM | 127 nM |  | 
25 | ACAUUGUAUGUGAGGAUAUCGAUGGGAUGGGUUGUCGAGAAGGCACAUGAGGAUCACCCAUGUGGGAAACAGCA | 39.5 nM | 170 nM |  | 
26 | UGUGCGUAUGUGAGGAUAUGCUGGUCCUUGGAUCGGCAGAAGGCACAUGAGGAUCACCCAUGUGGUGUCGUUCG | 239 nM | 24 nM |  | 
27 | CGCUCAAGAGAGAAGGAUAGAGUCAGAAGGCGUUACAUGAGGAUCACCCAUGUAUAGUAGUGUAACGAGGAUAUGAAAUGAGCG | 194 nM | 250 nM |  | 
28 | CAUUAGCGAGGAUAUACAUGAGGAUCACCCAUGUGAUCCUAAGGCUGAUCAAGCCUAUGUAGAAGGCGCAAAUC | 593 nM | 83.6 nM |  | 
29 | CAUAUAGUAGUGAGGAUAUGCGAAUAUAUAAUUAAGUAGAAGGCACAUGAGGAUCACCCAUGUAUAUUGUAAAG | 20.6 nM | 20.6 nM |  | 
30 | GUGCAAUGAGGAUAUACGUUGGUGGGCAUCUGUGUGCUCCUACAUGAGGAUCACCCAUGUAGAAGGCAUGUCAC | 12.5 nM | 15.8 nM |  | 
31 | GACUGCUGAGGAUAUACAUGAGGAUCACCCAUGUGCUUCAGUAUCGAAAGAUACAUUGGUAGAAGGUGGUAGUC | 13.4 nM | 21.4 nM |  | 
32 | CUCAUGUGAGGAUAUGUGAUCUGCCUUCUAUGUAGAUGAUCACAGAAGGCACAUGAGGAUCACCCAUGUAGAUC | 119 nM | 23.4 nM |  | 
33 | UAUAUAUAGUAAGGAUAUGUAAUUAUUUUGUAAACAGAAGGUACUGACAUGAGGAUCACCCAUGUUUUAGUGUGGGCAUGUAGA | 117 nM | 182 nM |  | 
34 | GGCACCAUCACAGGAUAUGCUUUCCUUUGGGAAGCAGAAGGGUGUAACAUGAGGAUCACCCAUGUGGUGCCAGGGCGUGAGCCC |  |  | 164 nM | 14 nM
35 | AGUUCCUCCGCAGGAUAUGUGCUCUUUAUCACAUGAGGAUCACCCAUGUCAGCCUAAACGGCGAGACAGAAGGGUGGUGGUGCC |  |  | 172 nM | 177 nM
36 | AAGAAGAACGUAGGAUAUCAAUGAGGAUCACCCUGAGAAGGACGUGAGGACAUGAGGAUCACCCAUGUGGAUCACCCAUGUCAU | 168 nM | 130 nM |  | 
37 | GGAUAGGACCGAGGAUAUACGUGCUAGAGAUACUAGCAAAAUUUCCUCACAUGAGGAUCACCCAUGUAGAAGGCUGUCCUAUCG | 5.78 nM | 12.5 nM |  | 
38 | GAGAUGUGAGGAUAUCUAGACCGCGGCAGAGCUGCGGUCCGAGAGAAGGCACAUGAGGAUCACCCAUGUGAUGA | 57 nM | 207 nM |  | 
39 | GACAAGGGAGGAUAUGCACAAGGGAUAUCUGACAUGCCGAUACAUGAGGAUCACCCAUGUAGAAGGCCCGAAUA | 11.4 nM | 18.3 nM |  | 
40 | UCCUCCGCAGGAUAUACAUGGGCGCCCGUCUUCAACCAUUAACAUGAGGAUCACCCAUGUAGAAGGGCGUCUCU | 16.1 nM | 15.5 nM |  | 
41 | GGCGCAUUUGUGGCGUAUAGGUCGAAGGAUAUCACGUGCCGCCUAGUACAUGAGGAUCACCCAUGUGAGAAGGUCGAACUUAAC | 19.3 nM | 83.5 nM |  | 
42 | CCAUAACAUGAGGAUCACCCAUGUCGACUAAAUCAAGGAUAUGGGAACGCGCAAGCAAAACCAGAAGGUGAGGUCC |  |  | 255 nM | 236 nM

Source: the EternaBench riboswitch data
